Series [1] addresses Tubulin beta (Homo sapiens) (UniProt P68371+Q9H4B7+Q13509+P04350+Q3ZCM7+P07437+Q13885+Q9BVA1+Q9BUF5+A6NNZ2). Nature of the series: Inhibition of N,N'-Ethylenebis(iodoacetamide) binding to beta-tubulin in human HepG2 cells assessed as reduction in EBI/beta-tubulin adduct formation at 5 uM preincubated for 2 hrs followed by EBI addition and measured after 1.5 hrs by Western blot analysis. The series is classed as cell-based. Conditions: time 3.5 hrs. The essentials: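 HepG2 seeded 5 × 10⁵ cells/well, adhered overnight. Lysate protein (20 μg) run on 10% polyacrylamide gel on ice and transferred to PVDF. Probed with anti-β-tubulin 16 h at 4 °C, then HRP secondary. Chemiluminescence detection.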

A short description of series [2]: Lipophilicity, log P of the compound in DMSO and n-octanol at pH 7.4 incubated for 10 hrs under stirred condition by HPLC analysis. The series is classed as physicochemical. Conditions: n-octanol / aqueous phase pH 7.4, pH 7.4. The essentials:
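Partition between n-octanol and water: mixture stirred at room temperature for 10 h, then left at 4 °C overnight. Each phase analysed separately by HPLC on a C18 column. Log P taken from the ratio of peak areas in n-octanol and water.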

A short description of series [3]: Aqueous solubility of compound in DMSO at pH 7.4 by HPLC analysis. The following applies: aqueous medium. The series is classed as physicochemical. The essentials: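 Solubility measured at pH 7.4. DMSO stock (10 mg/mL) diluted in methanol to five levels to build an HPLC peak-area standard curve. Compound added to 1 mL buffer to make a saturated solution, and the peak area of that solution analysed by HPLC on a C18 column. Solubility calculated from the standard curve.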

The subject of series [4] is HCT-116. Nature of the series: Antiproliferation activity against human HCT116 cells assessed as cell growth inhibition measured after 72 hrs by MTT assay. The series is classed as functional. The method, boiled down: (§1)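 Cells grown in RPMI-1640 with 10% FBS at 37 °C, 5% CO2, seeded at 4−7 × 10³ cells/well and left to adhere overnight. Exposed to a range of concentrations for 72 h, then MTT (2.5 mg/mL stock) added for 4 h. Formazan dissolved in DMSO and absorbance read at 570 nm. GI50 taken as the concentration giving 50% growth inhibition, reported as mean ± SD of at least three independent experiments.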
For orientation: Tetrazolium assays rely on reduction of a dye to a coloured formazan, in cell work by metabolically active cells.

Series [5] in a line: Inhibition of porcine brain tubulin polymerization measured every 60 sec for 60 mins in presence of GTP by fluorescence assay. Set-up: species or system Sus scrofa. The essentials: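 Fluorescence kit assay using 2 mg/mL porcine brain tubulin with 2 mM MgCl₂, 0.5 mM EGTA, 1 mM GTP and 15% glycerol. Compound at various concentrations preincubated 1 min at 37 °C before adding the tubulin mix. Read at ex 355/em 460 nm every 60 s for 60 min. IC50 is the concentration giving 50% inhibition at 60 min; mean ± SD of ≥3 independent experiments.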

In series [6] the test system is HepG2. Description: Antiproliferation activity against human HepG2 cells assessed as cell growth inhibition measured after 72 hrs by MTT assay. The series is classed as functional. The essentials: as §1
The test system of series [7] is HepG2. Description: Antitumor activity against human HepG2 cells xenografted in Balb/c mouse assessed as reduction in tumor volume administered orally as 0.5% MC suspension for 21 days relative to control. The series is classed as functional. Set-up: scale not given: the % may be the effect or the level left. Conditions: time 21 day. (In general: A xenograft is tissue or cells of one species grown in another, often human tumour cells in immunodeficient mice.)

The subject of series [8] is A549. Description: Antiproliferation activity against human A549 cells assessed as cell growth inhibition measured after 72 hrs by MTT assay. The series is classed as functional. The method, boiled down:
as §1

The test system of series [9] is HepG2. Description: Induction of apoptosis in human HepG2 cells assessed as PARP cleavage at 20 nM incubated for 24 hrs by western blot analysis. The series is classed as functional, cell-based. The method, boiled down:
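Lysates (20 μg protein) run on 10% polyacrylamide gel, transferred to PVDF, blocked in 5% nonfat milk, probed overnight at 4 °C for cleaved PARP. HRP secondary, ECL detection, densitometry; one-way ANOVA with Dunnett's test vs control.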
(In western blotting, separated proteins are transferred to a membrane and probed.)

Structures are written as SMILES. Calls of active or inactive are those of the source. The rule behind the calls is not given here.

The term logD denotes lipophilicity at a set pH, counting ionised and neutral species. One may read the solubility as how much of the substance goes into solution per volume. As a reminder, the GI50 is the concentration that inhibits growth by half. One may read the IC50 as the concentration at which inhibition is half-maximal.

As to `CC[C@]1(O)C[C@H]2CN(CCc3c([nH]c4ccccc34)[C@@](C(=O)OC)(c3cc4c(cc3OC)N(C=O)[C@H]3[C@@](O)(C(=O)OC)[C@H](OC(C)=O)[C@]5(CC)C=CCN6CC[C@]43[C@@H]65)C2)C1`, the inhibition result in series [1] was “inactive”.

For `CCOc1cccc(Nc2nn(C)c3c2Cc2cc(OCC)c(OCC(N)=O)cc2-3)c1`, in series [2], the pH-dependent lipophilicity (logD) at 10 h stood at 3.18. Also, the solubility in [3] was below 5 µg/mL. Further, the GI50 is 39.6 nM in series [4], 8.6 nM in series [6] and 23.2 nM in series [8]. The half-maximal inhibitory concentration (IC50) in series [5] was found to be 4100 nM. Also, the Activity in series [7] came out at 50%.

With `COc1cc2c(c(OC)c1OC)-c1ccc(OC)c(=O)cc1[C@@H](NC(C)=O)CC2`, the result in series [9] was Active.

The values above are taken from ChEMBL document CHEMBL4699650, “SAR Investigation and Discovery of Water-Soluble 1-Methyl-1,4-dihydroindeno[1,2-c]pyrazoles as Potent Tubulin Polymerization Inhibitors” (J Med Chem, 2020).
